The results in this text go back to ChEMBL document CHEMBL2163243, “Metaproterenol, isoproterenol, and their bisdimethylcarbamate derivatives as human cholinesterase inhibitors” (J Med Chem, 2012).

The target in assay [1] is Cholinesterase (Homo sapiens, UniProt P06276, T271M/G418V). Nature of the assay: Inhibition of human BChE T243M/G390V mutant fluoride-resistant homozygous variant using propionylthiocholine as substrate assessed as inhibition rate constant incubated up to 30 mins prior to substrate addition by Ellman's method. Put shortly: (§1)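 BChE from heparinized human donor plasma (centrifuged supernatant, phenotyped), unpurified, diluted 150 - 300 times in phosphate buffer. Enzyme incubated ≤30 min with carbamate in 0.1 M phosphate buffer pH 7.4, 25 °C. Reaction stopped with PTCh (4.0 mM final) and residual activity read by Ellman (DTNB 0.3 mM final, 412 nm). At least three carbamate concentrations, at least two experiments. First-order constants from ln(v0/vi) vs time; ki = kmax/Ki.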
Background: DTNB colorimetry detects thiols as they appear.

For assay [2], the target named is T1, Cholinesterase (Homo sapiens, UniProt P06276). Nature of the assay: Inhibition of human BChE D70G mutant usual-atypical heterozygous variant using propionylthiocholine as substrate assessed as inhibition rate constant incubated up to 30 mins prior to substrate addition by Ellman's method. Put shortly:
as §1
Target sequence in this assay (P06276 29-602 limits assumed): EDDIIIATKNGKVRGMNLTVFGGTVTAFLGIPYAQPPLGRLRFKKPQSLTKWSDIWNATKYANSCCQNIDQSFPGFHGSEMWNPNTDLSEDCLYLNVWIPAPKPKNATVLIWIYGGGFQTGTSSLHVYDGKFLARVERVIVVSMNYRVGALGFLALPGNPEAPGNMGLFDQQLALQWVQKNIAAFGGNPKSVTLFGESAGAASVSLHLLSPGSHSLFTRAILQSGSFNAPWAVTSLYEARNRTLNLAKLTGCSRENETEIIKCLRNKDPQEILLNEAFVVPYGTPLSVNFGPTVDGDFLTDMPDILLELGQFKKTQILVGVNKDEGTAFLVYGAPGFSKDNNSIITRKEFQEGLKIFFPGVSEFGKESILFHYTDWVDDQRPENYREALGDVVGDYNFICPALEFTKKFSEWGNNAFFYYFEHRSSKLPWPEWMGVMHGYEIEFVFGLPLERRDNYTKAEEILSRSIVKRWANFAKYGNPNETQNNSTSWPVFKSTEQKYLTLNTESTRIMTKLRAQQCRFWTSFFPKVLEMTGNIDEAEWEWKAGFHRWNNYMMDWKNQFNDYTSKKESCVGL

Assay [3] addresses Cholinesterase (Homo sapiens, UniProt P06276, D98G). Nature of the assay: Inhibition of human BChE D70G mutant atypical homozygous variant using propionylthiocholine as substrate assessed as inhibition rate constant incubated up to 30 mins prior to substrate addition by Ellman's method. Put shortly:
as §1

Assay [4] deals with T1, Cholinesterase. Briefly: Inhibition of human BChE usual homozygous variant using propionylthiocholine as substrate assessed as inhibition rate constant incubated up to 30 mins prior to substrate addition by Ellman's method. The method, boiled down: as §1
Target sequence in this assay (P06276 29-602 limits assumed, stated change not applied): as the sequence (P06276 29-602 limits assumed) above
Assay [5] addresses T2, Acetylcholinesterase (Homo sapiens, UniProt P22303). Nature of the assay: Inhibition of human AChE using acetylthiocholine as substrate by Ellman's method.
The target in assay [6] is T2, Acetylcholinesterase. Nature of the assay: Inhibition of human AChE using acetylthiocholine as substrate assessed as inhibition rate constant by Ellman's method.
Assay [7] concerns the target T1, Cholinesterase. Nature of the assay: Inhibition of human BChE D70G/T243M/G390V mutant atypical-fluoride resistant heterozygous variant using propionylthiocholine as substrate assessed as inhibition rate constant incubated up to 30 mins prior to substrate addition by Ellman's method. The method, boiled down: as §1
Target sequence in this assay (P06276 29-602 limits assumed): as above
The target of assay [8] is T1, Cholinesterase. Nature of the assay: Inhibition of human BChE D70G/T243M/G390V mutant atypical-fluoride resistant heterozygous variant using propionylthiocholine as substrate by Ellman's method. The note with it: TDE = time-dependent effect. Put shortly: (§2)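 Reversible inhibition of plasma BChE (phenotyped donor plasma, diluted 150 - 300 times) measured at several PTCh concentrations, with and without inhibitor (0.5 mM - 10 mM). Ellman read-out at 412 nm, DTNB 0.3 mM final, 0.1 M phosphate pH 7.4, 25 °C. Ki,app per substrate concentration from the Hunter-Downs equation by linear regression. Y-intercept gives K(I) and x-intercept gives K(S).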
Target sequence in this assay (P06276 whole entry): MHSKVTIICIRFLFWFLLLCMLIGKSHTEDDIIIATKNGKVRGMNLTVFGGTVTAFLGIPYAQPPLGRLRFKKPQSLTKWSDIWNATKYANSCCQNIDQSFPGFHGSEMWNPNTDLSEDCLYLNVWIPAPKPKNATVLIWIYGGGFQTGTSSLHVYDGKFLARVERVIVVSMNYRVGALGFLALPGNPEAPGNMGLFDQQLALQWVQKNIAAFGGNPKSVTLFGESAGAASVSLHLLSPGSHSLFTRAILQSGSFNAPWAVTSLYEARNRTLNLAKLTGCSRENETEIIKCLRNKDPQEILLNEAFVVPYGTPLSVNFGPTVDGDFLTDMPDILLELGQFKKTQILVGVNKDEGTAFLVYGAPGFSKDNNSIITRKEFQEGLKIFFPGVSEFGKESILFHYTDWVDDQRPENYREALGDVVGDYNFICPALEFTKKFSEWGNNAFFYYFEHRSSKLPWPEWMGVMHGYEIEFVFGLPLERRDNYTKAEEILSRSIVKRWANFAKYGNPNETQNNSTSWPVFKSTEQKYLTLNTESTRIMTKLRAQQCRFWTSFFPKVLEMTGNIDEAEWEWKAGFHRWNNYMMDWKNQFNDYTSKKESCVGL

Assay [9] concerns the target T1, Cholinesterase. Nature of the assay: Inhibition of human BChE T243M/G390V mutant fluoride-resistant homozygous variant using propionylthiocholine as substrate by Ellman's method. The note with it: TDE = time-dependent effect. The method, boiled down:
as §2
Target sequence in this assay (P06276 whole entry): as above

Assay [10] addresses T1, Cholinesterase. Briefly: Inhibition of human BChE D70G mutant usual-atypical heterozygous variant using propionylthiocholine as substrate by Ellman's method. The settings on record: TDE = time-dependent effect. The method, boiled down:
as §2
Target sequence in this assay (P06276 whole entry): as above

Assay [11] concerns the target T1, Cholinesterase. Briefly: Inhibition of human BChE D70G mutant atypical homozygous variant using propionylthiocholine as substrate by Ellman's method. The note with it: TDE = time-dependent effect. The method, boiled down: as §2
Target sequence in this assay (P06276 whole entry): as above
Assay [12] has as its target T1, Cholinesterase. Briefly: Inhibition of human BChE usual homozygous variant using propionylthiocholine as substrate by Ellman's method. The settings on record: TDE = time-dependent effect. Put shortly: as §2
Target sequence in this assay (P06276 whole entry): as above
The species entered for assay [13] is Homo sapiens. Nature of the assay: Selectivity ratio of apparent dissociation constant for enzyme-inhibitor complex for human AChE to apparent dissociation constant for enzyme-inhibitor complex for human BChE T243M/G390V mutant fluoride-resistant homozygous variant. Put shortly: (§3)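 Human plasma BChE (phenotyped variants) and hemolysed erythrocyte AChE were used unpurified, with plasma diluted 150-300x and erythrocytes 600x. Activity was read by the Ellman method at 412 nm (DTNB 0.3 mM final) in 0.1 M phosphate, pH 7.4, 25 °C. Substrate was PTCh for BChE and ATCh for AChE, each at several concentrations, with inhibitor at 0.5-10 mM. Ki is the y-intercept of a Hunter-Downs linear regression.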

The species named for assay [14] is Homo sapiens. Briefly: Selectivity ratio of apparent dissociation constant for enzyme-inhibitor complex for human AChE to apparent dissociation constant for enzyme-inhibitor complex for human BChE D70G mutant atypical homozygous variant. The method, boiled down: as §3
Assay [15] concerns the target T1, Cholinesterase. Briefly: Binding affinity to human BChE D70G mutant atypical homozygous variant relative to terbutaline.
Target sequence in this assay (P06276 whole entry): as above

For orientation: Ki means a measure of affinity in units of concentration, obtained from inhibition or displacement. A low value points to higher affinity.

Sequence of Cholinesterase (Homo sapiens, UniProt P06276, D98G) (P06276 29-602 D98G limits assumed): as the sequence (P06276 29-602 limits assumed) above, with D70G counted along it
T2 sequence (P22303 whole entry): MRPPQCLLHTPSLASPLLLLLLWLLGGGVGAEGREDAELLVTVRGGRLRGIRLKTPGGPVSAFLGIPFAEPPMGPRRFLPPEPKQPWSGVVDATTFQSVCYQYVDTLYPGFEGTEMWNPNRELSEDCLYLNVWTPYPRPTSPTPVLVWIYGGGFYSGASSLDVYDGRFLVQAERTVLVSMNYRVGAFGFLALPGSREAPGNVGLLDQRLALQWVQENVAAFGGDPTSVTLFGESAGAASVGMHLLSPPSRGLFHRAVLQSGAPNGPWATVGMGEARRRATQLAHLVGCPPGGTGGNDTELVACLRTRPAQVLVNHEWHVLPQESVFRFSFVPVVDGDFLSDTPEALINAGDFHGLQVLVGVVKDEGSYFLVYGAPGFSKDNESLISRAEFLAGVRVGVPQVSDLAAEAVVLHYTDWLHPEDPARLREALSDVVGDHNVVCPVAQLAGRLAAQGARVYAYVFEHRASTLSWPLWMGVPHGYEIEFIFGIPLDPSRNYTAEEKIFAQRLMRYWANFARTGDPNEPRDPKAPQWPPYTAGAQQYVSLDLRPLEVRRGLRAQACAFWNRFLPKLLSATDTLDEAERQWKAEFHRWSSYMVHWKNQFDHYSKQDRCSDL
Sequence of Cholinesterase (Homo sapiens, UniProt P06276, T271M/G418V) (P06276 29-602 T271M/G418V limits assumed): as the sequence (P06276 29-602 limits assumed) above, with T243M, G390V counted along it

For `CC(C)NC[C@H](O)c1cc(OC(=O)N(C)C)cc(OC(=O)N(C)C)c1.Cl`, the “bimolecular inhibition rate constant (ki)” value worked out at 1100 ×10³ /M/min at Cholinesterase [1], 2200 ×10³ /M/min on Cholinesterase [2], 76 ×10³ /M/min on Cholinesterase [3] and 3200 ×10³ /M/min at Cholinesterase [4]. This compound yielded a Ki on Acetylcholinesterase [5] of 390 µM. For the same compound, the Inhibition rate constant on Acetylcholinesterase [6] is reported as 4.7 ×10³ /M/min. Besides, the “Carbamylation rate constant (ki)” value on Cholinesterase [7] is recorded as 550 ×10³ /M/min.

As to `CC(C)NC[C@H](O)c1ccc(OC(=O)N(C)C)c(OC(=O)N(C)C)c1.Cl`, the “bimolecular inhibition rate constant (ki)” value on Cholinesterase [1] is 150 ×10³ /M/min; at Cholinesterase [2], 210 ×10³ /M/min; at Cholinesterase [3], 31 ×10³ /M/min; on Cholinesterase [4], 340 ×10³ /M/min. On Acetylcholinesterase [5], this compound gave a Ki of 1200 µM. The Inhibition rate constant on Acetylcholinesterase [6] is 2.7 ×10³ /M/min. In addition, the “Carbamylation rate constant (ki)” value on Cholinesterase [7] was determined as 100 ×10³ /M/min.

In the case of `CC(C)NCC(O)c1cc(OC(=O)N(C)C)cc(OC(=O)N(C)C)c1.Cl` (racemic), the “bimolecular inhibition rate constant (ki)” value turned out to be 600 ×10³ /M/min on Cholinesterase [1], 1400 ×10³ /M/min at Cholinesterase [2], 40 ×10³ /M/min at Cholinesterase [3] and 2200 ×10³ /M/min at Cholinesterase [4]. For the same compound, the inhibition result at Cholinesterase [8], at Cholinesterase [9], on Cholinesterase [10], on Cholinesterase [11] and at Cholinesterase [12] was “tde” throughout. The compound further displayed a Ki on Acetylcholinesterase [5] of 710 µM. Further, the Inhibition rate constant at Acetylcholinesterase [6] worked out at 2.3 ×10³ /M/min. Besides, the “Carbamylation rate constant (ki)” value at Cholinesterase [7] is on record as 440 ×10³ /M/min.

Turning to `CC(C)NCC(O)c1ccc(OC(=O)N(C)C)c(OC(=O)N(C)C)c1.Cl` (racemic), the “bimolecular inhibition rate constant (ki)” value at Cholinesterase [1] stood at 140 ×10³ /M/min; at Cholinesterase [2], 160 ×10³ /M/min; at Cholinesterase [3], 21 ×10³ /M/min; on Cholinesterase [4] it was 200 ×10³ /M/min. Besides, the inhibition entry at Cholinesterase [8], on Cholinesterase [9], at Cholinesterase [10], on Cholinesterase [11] and on Cholinesterase [12] was “tde” each time. Further, at Acetylcholinesterase [5], the Ki stood at 1400 µM. Besides, the Inhibition rate constant on Acetylcholinesterase [6] amounted to 2.5 ×10³ /M/min. The “Carbamylation rate constant (ki)” value on Cholinesterase [7] turned out to be 87 ×10³ /M/min.

For `CC(C)NCC(O)c1cc(O)cc(O)c1` (racemic), the Selectivity ratio in the assay listed under Homo sapiens [13] and in the assay filed under Homo sapiens [14] was 4 throughout.

As to `CC(C)NCC(O)c1ccc(O)c(O)c1` (racemic), the Ratio on Cholinesterase [15] came out at 2. Moreover, the Selectivity ratio in the assay listed under Homo sapiens [13] and in the assay listed under Homo sapiens [14] was 4 each time.
